The array DNA melting data of Ke et al. (doi:10.1101/2024.01.08.574731)

Tests used:
[1] = folding enthalpy; higher = less favourable; fluorescence melt of hairpins on a sequencing array, two-state fit; conditions: sodium 0.088 M
How it was run: (§1)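 Bootstrapped two-state fits yielded melting temperature and folding enthalpy for library hairpins. Cy3 fluorescence, with annealed Cy3 and quencher oligos, was imaged on a sequenced MiSeq flow cell in 50 mM Na-HEPES pH 8.0, 25 mM NaCl in 2.5 °C steps up to 60 °C, and normalised to pre-quench Cy3 and to control constructs. Four replicates were combined by inverse variance, and fitted temperatures were raised by 9.35 °C to match UV melts.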

[2] = melting temperature; fluorescence melt of hairpins on a sequencing array, two-state fit, raised by 9.35 °C to match UV melts; conditions: sodium 0.088 M
How it was run: as §1

| Sequence | folding enthalpy [1] [kcal/mol] | Tm [2] [°C] |
| --- | --- | --- |
| GTCTGATCGAAAGATGAC (((..(((....)))))) | -19.8 | 30.1 |
| GAAGGAGGAAACTCTTTC (((.(((....))).))) | -20.7 | 31.6 |
| GTTTCACGAAAGTGAAC (((.(((....)))))) | -14.4 | 49.4 |
| GGCATCTCGAAAGAGGCC (((..(((....)))))) | -26.6 | 51.2 |
| GTTTGAGGAAACTTAAGC (.((.((....)).)).) | -13.9 | 31.9 |
| GCGCCGCGAAAGCCGAGC ((.(.((....)).).)) | -18.9 | 50.5 |
| GATAGAGGAAACTCTGTC ((.((((....)))).)) | -32.1 | 38 |
| GCGTGCGAAAGCATACGC ((((((....)))..))) | -28.9 | 63.9 |
| GATCGTCCCTACGATC ((((((....)))))) | -43.9 | 55 |
| GATCGAATTTTCGATC ((((((....)))))) | -36.1 | 55.1 |
| GAAGACGCGAAAGCGTTC (((..(((....)))))) | -7.5 | 32.1 |
| GATCGTTGCCACGATC ((((((....)))))) | -39.9 | 54.5 |
| GGTAGAGGAAACTTTACC ((((.((....)).)))) | -24.9 | 34 |
| GGCATCGAAAGATCGGCC ((((((....)))..))) | -23.7 | 41.1 |
| GGTCTTGGAAACAAGACC (((((((....))))))) | -45.2 | 64.2 |
| GCACACGGAAACGCATGC (((..((....))..))) | -12.7 | 26.4 |
| GATCCCGGATGGGATC ((((((....)))))) | -28 | 67.8 |
| GGCCTCGAAAGAGAAGCC ((((((....)))..))) | -26 | 47.9 |
| GATCAAGGCTTGATC ((((((...)))))) | -49.3 | 47.8 |
| GCAGTTCGAAAGAAGTGC (((.(((....))).))) | -51 | 56.2 |
| GCATCCGCGAAAGCGTGC (((..(((....)))))) | -10.9 | 40.3 |
| GCACCGCGAAAGCGTTGC (((.(((....))).))) | -42.6 | 56.3 |
| GTGCTCGGAAACGAACAC (((.(((....))).))) | -35.3 | 47.6 |

| Sequence | folding enthalpy [1] [kcal/mol] | Tm [2] [°C] |
| --- | --- | --- |
| GTAACCGGAAACAGTTAC (((((.(....).))))) | -21.2 | 32.9 |
| GAGCGCGGAAACACGCTC (((((.(....).))))) | -41.1 | 56.2 |
| GTCACGCCGAAAGGCGAC (((..(((....)))))) | -6.44 | 32.1 |
| GTCGGCGAAAGCCCGGAC ((((((....)))..))) | -14.2 | 42.4 |
| GATCCGCCTCGGATC ((((((...)))))) | -30 | 56.7 |
| GGTATGGGAAACCATATC (.(((((....))))).) | -24.1 | 39.7 |
| CCCATGAAAATGGG (((((....))))) | -20.9 | 51.2 |
| GATCTCACTCGAGATC ((((((....)))))) | -50.8 | 52.1 |
| GACTTCCCGAAAGGGGTC (((..(((....)))))) | -10.5 | 34 |
| GCTATACCGAAAGGTAGC (((..(((....)))))) | -17 | 40 |
| GTGGTCGGAAACGACCGC (.(((((....))))).) | -17.8 | 63 |
| GATCACTGTTGTGATC ((((((....)))))) | -31.8 | 57.5 |
| GGCAACCCGAAAGGGGCC (((..(((....)))))) | -23.8 | 55.4 |
| GGATTCGAAAGAAATCC ((((((....))).))) | -24.1 | 44 |
| GCTAGTGCGAAAGCAAGC (((..(((....)))))) | -12.3 | 39 |
| GGTATTGGAAACAATACC (((((((....))))))) | -43.7 | 56.9 |
| GCACACGAAAGTGATTGC ((((((....)))..))) | -18.5 | 39.8 |
| GCCAACCGAAAGGTGGGC (((.(((....))).))) | -40.6 | 68.4 |
| GCCACCGAAAGGTTTGGC ((((((....)))..))) | -26.6 | 48.7 |
| GTGCTAACGAAAGTTCAC (((..(((....)))))) | -7.2 | 25.4 |
| GCCACCGAAAGGTGCGGC ((((((....)))..))) | -13.1 | 60.8 |
| GATCATTGGCATGATC ((((((....)))))) | -30.3 | 45.5 |
| GCATAATCGAAAGATTGC (((..(((....)))))) | -18.1 | 37.2 |

| Sequence | folding enthalpy [1] [kcal/mol] | Tm [2] [°C] |
| --- | --- | --- |
| GGATACGAAAGTACTCC ((((((....))).))) | -22.9 | 37.9 |
| GCCACGCGAAAGCGGTGC ((..(((....)))..)) | -13.3 | 50.1 |
| GGTACCGGAAACGGTGCC ((.((((....)))).)) | -38.3 | 60.6 |
| GTATCCGAAAGGAAATAC ((((((....)))..))) | -16.8 | 31 |
| GGGCAACGAAAGTTCCC (((.(((....)))))) | -22.1 | 47.4 |
| GATCTACGATTAGATC ((((((....)))))) | -27.4 | 34.9 |
| GATCACCTACGTGATC ((((((....)))))) | -43 | 56.6 |
| CGTGACGGAAACGTGACG (((.(((....))).))) | -26.2 | 48.9 |
| GGTTTGGGAAACCAGACC (((.(((....))).))) | -33.1 | 47.8 |
| GTGGGCACGAAAGTGCAC (((..(((....)))))) | -14.6 | 65.4 |
| GATCTAGATTAGATC ((((((...)))))) | -26.3 | 36.2 |
| CGAGACCGGAAACGGTCG (((..(((....)))))) | -23.4 | 57.1 |
| GGAGTCGAAAGACTCTCC ((((((....)))..))) | -10.2 | 51.6 |
| GAGGTCGCGAAAGCGCTC (((..(((....)))))) | -9.53 | 35.1 |
| GCATAGCGAAAGCCAGGC ((.(.((....)).).)) | -12.3 | 32.9 |
| GGTGACGAAAGTCGTACC ((((((....)))..))) | -15.6 | 46.2 |
| GCGCTAGGAAACCAACGC (((.(.(....).).))) | -10.5 | 28.6 |
| GGTTACCGAAAGGTACC (((.(((....)))))) | -20.4 | 51 |
| GTTTCTCGAAAGAGGAAC (((.(((....))).))) | -34.7 | 49.1 |
| GCATACGGAAACGTATGC (((((((....))))))) | -47.5 | 67.7 |
| GATCCAAGGTTGGATC ((((((....)))))) | -37.5 | 51.4 |
| GTACCCGAAAGGGTATAC ((((((....)))..))) | -10.4 | 49.4 |
| GGAGGCGAAAGCCATTCC ((((((....)))..))) | -7.5 | 34.7 |

| Sequence | folding enthalpy [1] [kcal/mol] | Tm [2] [°C] |
| --- | --- | --- |
| GCTGCGCGAAAGCCGAGC (((..((....))..))) | -17 | 45 |
| GTCTGGGCGAAAGCCGAC (((..(((....)))))) | -14.6 | 44.4 |
| GATCTATGTCTAGATC ((((((....)))))) | -26.6 | 38.5 |
| GCTAATGAAAATTAGC ((((((....)))))) | -31.7 | 50 |
| GACGGGGGAAACCCCGCC (.(((((....))))).) | -12.5 | 50.5 |
| GTTCTGGGAAACTAGAGC (.(((.(....).))).) | -8.92 | 24.9 |
| GCCTATCGAAAGATTGGC (((.(((....))).))) | -35.2 | 53.4 |
| GAGAGGACGAAAGTCCTC (((..(((....)))))) | -8.73 | 60.8 |
| GGGTCTCGAAAGAGCCCC (((.(((....))).))) | -37.9 | 57.4 |
| GCGACCGGAAACGGTCAC (.(((((....))))).) | -12.3 | 51.4 |
| GATCAAATGGTTGATC ((((((....)))))) | -28.5 | 39.6 |
| GATCTACAGATAGATC ((((((....)))))) | -26.6 | 37.3 |
| GACCCAACGAAAGTTGTC (((..(((....)))))) | -10.5 | 29 |
| TATACGAAAGTATA (((((....))))) | -14.9 | 42.1 |
| GATCCACCACTGGATC ((((((....)))))) | -36.9 | 49.4 |
| GATCTCCGAAAGGAAATC (((.(((....))).))) | -25.1 | 34.2 |
| GGATCCGAAAGGAGGTCC ((((((....)))..))) | -14.9 | 32.9 |
| GGCATATCGAAAGATGCC (((..(((....)))))) | -29 | 50.1 |
| GATCGGGGACCCGATC ((((((....)))))) | -45.9 | 63 |
| GATCCAAGTGTGGATC ((((((....)))))) | -32.3 | 50.3 |
| GATCCACCTGTGGATC ((((((....)))))) | -42.1 | 63.8 |
| GCGGCTACGAAAGTACGC (((..(((....)))))) | -21.6 | 47.6 |
| GCGAGCATTCGC ((((....)))) | -27.1 | 57.1 |
